Consider 19 molecules from ChEMBL document CHEMBL1287664, “Synthesis and biological analysis of prostate-specific membrane antigen-targeted anticancer prodrugs” (J Med Chem, 2010).

Activity calls are given as the source filed them. The calls are words filed in the database; no cut-off is given here.

A word on the IC50: it is the midpoint of a concentration-inhibition curve. A high value points to lower potency.

Assay [1] has as its system LNCaP. Put plainly: Cytotoxicity against human LNCAP cells. Format: functional, cell-based. Summed up:
(§1)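 LNCaP cells (RPMI 1640, 10% heat-inactivated FBS) were seeded at 50000 cells/well and grown 48 h to monolayers. They were pulsed 2 h at 37 °C with drug (free drugs in DMSO; conjugates in saline, ± 100-fold excess PMPA), then chased 66 h drug-free. Cells were labelled 4 h with [3H]-thymidine, TCA-precipitated, NaOH-solubilised and scintillation-counted. IC50 came from % incorporation vs log concentration.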

For assay [2], the system named is LNCaP. Put plainly: Cytotoxicity against human LNCAP cells at 100 pM to 1 uM. The format is functional, cell-based. Summed up: as §1
Assay [3] concerns LNCaP. The assay is described as follows: Cytotoxicity against human LNCAP cells after 2 hrs by [3H]thymidine incorporation assay. The format is functional, cell-based. The gist of the method: (§2)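 LNCaP cells were seeded at 50000 cells/well and grown to monolayers over 48 h. They were exposed to increasing drug concentrations for 2 h at 37 °C, then kept in drug-free medium for 66 h. [3H]-thymidine (1 mCi/mL) was added for 4 h. Cells were TCA-precipitated (5%, 10 min), dissolved in 0.25 N NaOH and scintillation-counted. IC50 came from % incorporation versus log concentration.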
A general note: Incorporation of labelled thymidine or its analogues reports DNA synthesis.

In assay [4] the test system is LNCaP. The assay is described as follows: Cytotoxicity against human LNCAP cells after 2 hrs by [3H]thymidine incorporation assay in presence of 100-fold […]. Format: functional, cell-based. Summed up:
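LNCaP monolayers (50000 cells/well, 48 h) received 100-fold excess PMPA to block PSMA sites before the saline-dissolved DUPA conjugate was added. Exposure was 2 h at 37 °C, followed by 66 h in drug-free medium. Viability was read as [3H]-thymidine incorporation (1 mCi/mL, 4 h), TCA-precipitated and scintillation-counted. IC50 came from incorporation versus log concentration.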

For assay [5], the target named is Glutamate carboxypeptidase 2 (Homo sapiens) (UniProt Q04609). Put plainly: Displacement of DUPA-99mTc from human prostate-specific membrane antigen in LNCaP cells assessed as relative binding affinity after 2 hrs at 37 degC. Format: cell-based.
Assay [6] concerns LNCaP. Put plainly: Cytotoxicity against human LNCAP cells at 100 pM to 1 uM after 2 hrs by [3H]thymidine incorporation assay. The format is functional, cell-based. The gist of the method: as §2

Chain of Glutamate carboxypeptidase 2 (Homo sapiens) (Q04609 whole entry, looked up): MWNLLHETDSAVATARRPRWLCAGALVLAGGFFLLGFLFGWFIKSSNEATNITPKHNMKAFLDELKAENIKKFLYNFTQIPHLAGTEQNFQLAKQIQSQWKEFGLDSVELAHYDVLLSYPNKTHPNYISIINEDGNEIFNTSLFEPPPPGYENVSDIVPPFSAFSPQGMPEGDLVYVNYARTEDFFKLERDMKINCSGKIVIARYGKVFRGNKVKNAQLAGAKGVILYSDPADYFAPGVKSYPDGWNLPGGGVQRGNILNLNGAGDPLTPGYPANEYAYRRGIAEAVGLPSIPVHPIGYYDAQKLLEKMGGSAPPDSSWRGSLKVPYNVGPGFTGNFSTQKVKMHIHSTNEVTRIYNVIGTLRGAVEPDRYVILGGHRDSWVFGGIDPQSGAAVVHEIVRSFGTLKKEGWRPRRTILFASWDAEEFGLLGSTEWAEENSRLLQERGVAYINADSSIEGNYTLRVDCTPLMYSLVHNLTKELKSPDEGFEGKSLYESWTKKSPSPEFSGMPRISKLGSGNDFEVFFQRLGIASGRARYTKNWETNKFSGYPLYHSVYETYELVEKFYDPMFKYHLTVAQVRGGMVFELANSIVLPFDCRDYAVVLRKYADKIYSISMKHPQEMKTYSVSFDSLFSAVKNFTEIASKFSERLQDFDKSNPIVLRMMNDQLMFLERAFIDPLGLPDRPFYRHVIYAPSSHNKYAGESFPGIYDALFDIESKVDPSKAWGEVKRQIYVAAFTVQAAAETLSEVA

`CC[C@]1(O)C[C@@H]2CN(CCc3c([nH]c4ccccc34)[C@@](C(=O)OC)(c3cc4c(cc3OC)N(C)[C@H]3[C@@](O)(C(N)=O)[C@H](O)[C@]5(CC)C=CCN6CC[C@]43[C@@H]65)C2)C1` [VINDESINE]: the half-inhibitory concentration (IC50) in the assay on LNCaP [1] (Homo sapiens, LNCaP) is 9.5 nM.
For `CO[C@@H]1C[C@@H](C[C@H]2CC[C@H](C)[C@H]([C@@H](C)C(=O)O)O2)O[C@]2(O[C@](C)([C@H]3CC[C@@](C)([C@@H]4O[C@@H]([C@H]5O[C@@](O)(CO)[C@H](C)C[C@@H]5C)C[C@@H]4C)O3)C[C@H]2C)[C@@H]1C`, the result with LNCaP [2] was inactive.
For the molecule `OCCC#Cc1nc(-c2ccc(F)cc2)c(-c2ccncc2)n1CCCc1ccccc1`, the outcome in the assay with LNCaP [2] was inactive.
On to `COc1cccc2c1C(=O)c1c(O)c3c(c(O)c1C2=O)C[C@@](O)(C(=O)CO)C[C@@H]3O[C@H]1C[C@H](N)[C@H](O)[C@H](C)O1` [DOXORUBICIN], for which the midpoint of inhibition with LNCaP [1] (Homo sapiens, LNCaP), the IC50, lay at 77.6 nM.
Turning to `CC[C@H](C)[C@H](NC(=O)[C@H]1CCCCN1C)C(=O)N(COC(=O)CC(C)C)[C@H](C[C@@H](OC(C)=O)c1nc(C(=O)N[C@@H](Cc2ccc(C)cc2)C[C@H](C)C(=O)NNC(=O)OCCSSC[C@H](NC(=O)[C@H](Cc2ccccc2)NC(=O)[C@H](Cc2ccccc2)NC(=O)CCCCCCCNC(=O)CC[C@H](NC(=O)N[C@H](CCC(=O)O)C(=O)O)C(=O)O)C(=O)O)cs1)C(C)C`, in the assay on LNCaP [3], the IC50 is 24 nM.
With `CC[C@]1(O)C[C@@H]2CN(CCc3c([nH]c4ccccc34)[C@@](C(=O)OC)(c3cc4c(cc3OC)N(C)[C@H]3[C@@](O)(C(=O)NN)[C@H](O)[C@]5(CC)C=CCN6CC[C@]43[C@@H]65)C2)C1` [DESACETYLVINBLASTINEHYDRAZIDE], half-maximal inhibition in the assay on LNCaP [1] (Homo sapiens, LNCaP) (IC50) was put at 12.2 nM.
Take `CC[C@]1(O)CCN2CCc3c([nH]c4ccccc34)[C@](C(=O)OC)(c3cc4c(cc3OC)N(C)[C@@H]3[C@](O)(C(=O)NNC(=O)OCCSSC[C@H](NC(=O)[C@H](CC(=O)O)NC(=O)[C@@H](N)CNC(=O)[C@H](Cc5ccccc5)NC(=O)[C@H](Cc5ccccc5)NC(=O)CCCCCCNC(=O)CC[C@H](NC(=O)N[C@H](CCC(=O)O)C(=O)O)C(=O)O)C(=O)O)[C@@H](O)[C@@]5(CC)C=CCN6CC[C@@]43[C@@H]65)CC1C2` (some centres undefined): the outcome with LNCaP [4] was inactive. The midpoint of inhibition with LNCaP [3], the IC50, lay at 31 nM. Also, the RBA in assay [5] is 25%.
Consider `CC[C@H](C)[C@H](NC(=O)[C@H]1CCCCN1C)C(=O)N(COC(=O)CC(C)C)[C@H](C[C@@H](OC(C)=O)c1nc(C(=O)N[C@@H](Cc2ccc(C)cc2)C[C@H](C)C(=O)NNC(=O)OCCSSC[C@H](NC(=O)[C@H](CC(=O)O)NC(=O)[C@@H](N)CNC(=O)[C@H](Cc2ccccc2)NC(=O)[C@H](Cc2ccccc2)NC(=O)CCCCCCNC(=O)CC[C@H](NC(=O)N[C@H](CCC(=O)O)C(=O)O)C(=O)O)C(=O)O)cs1)C(C)C`, for which, in the assay on LNCaP [4], the outcome was inactive. The molecule also displayed a 50% inhibitory concentration (IC50) with LNCaP [3] of 6 nM. In assay [5], the RBA stood at 26%.
`CC[C@H](C)[C@H](NC(=O)[C@H]1CCCCN1C)C(=O)N(COC(=O)CC(C)C)[C@H](C[C@@H](OC(C)=O)c1nc(C(=O)N[C@@H](Cc2ccc(C)cc2)C[C@H](C)C(=O)NNC(=O)OCCSSC[C@@H](NC(=O)[C@H](Cc2ccccc2)NC(=O)[C@H](CC(=O)O)NC(=O)CC[C@H](NC(=O)CC[C@H](NC(=O)N[C@@H](CCC(=O)O)C(=O)O)C(=O)O)C(=O)O)C(=O)O)cs1)C(C)C`: the half-maximal inhibitory concentration (IC50) in the assay on LNCaP [3] was determined as 5 nM.
`C[n+]1ccc(-c2cc[n+](C)cc2)cc1`: the result in the assay with LNCaP [2] was inactive.
The same measure, in the same setting: the result for `C[S+]([O-])c1ccc(-c2nc(-c3ccc(F)cc3)c(-c3ccncc3)[nH]2)cc1` (centres undefined) reads “inactive”; that for `CC[C@@]1(O)C(=O)OCc2c1cc1n(c2=O)Cc2cc3ccccc3nc2-1`, “inactive”.
Take `CC[C@H](C)[C@H](NC(=O)[C@H]1CCCCN1C)C(=O)N(COC(=O)CC(C)C)[C@H](C[C@@H](OC(C)=O)c1nc(C(=O)N[C@@H](Cc2ccc(C)cc2)C[C@H](C)C(=O)O)cs1)C(C)C` [TUBULYSIN]: in the assay on LNCaP [1] (Homo sapiens, LNCaP), it took 2.5 nM to reach half-maximal inhibition (IC50).
On to `CC1=C[C@H]2O[C@@H]3C[C@H]4OC(=O)/C=C/C=C/C(=O)OCC[C@@H](C)[C@H](OC(=O)OCCSSC[C@H](NC(=O)[C@H](CC(=O)O)NC(=O)[C@@H](N)CNC(=O)[C@H](Cc5ccccc5)NC(=O)[C@H](Cc5ccccc5)NC(=O)CCCCCCNC(=O)CC[C@H](NC(=O)N[C@H](CCC(=O)O)C(=O)O)C(=O)O)C(=O)O)C(=O)OC[C@@]2(CC1)[C@]4(C)[C@]31CO1`, for which the outcome in the assay with LNCaP [6] was inactive. Moreover, the RBA in assay [5] was found to be 34%.
For the molecule `C[C@]12C=CC(=O)C=C1CC[C@@H]1[C@@H]2[C@@H](O)C[C@@]2(C)[C@H]1CC[C@]2(O)C(=O)CO`, the result with LNCaP [2] was inactive.
In the case of `CC(=O)O[C@H]1C(=O)[C@@]2(C)[C@H]([C@H](OC(=O)c3ccccc3)[C@]3(O)C[C@H](OC(=O)[C@H](O)[C@@H](NC(=O)c4ccccc4)c4ccccc4)C(C)=C1C3(C)C)[C@]1(OC(C)=O)CO[C@@H]1C[C@@H]2O` [PACLITAXEL], the 50% inhibitory concentration (IC50) in the assay on LNCaP [1] (Homo sapiens, LNCaP) is 22.3 nM.
On to `CC1=C[C@H]2O[C@@H]3C[C@H]4OC(=O)/C=C\C=C\C(=O)OCC[C@@H](C)[C@H](O)C(=O)OC[C@@]2(CC1)[C@]4(C)[C@]31CO1` [VERRUCARIN A], for which the concentration for half-maximal inhibition (IC50) with LNCaP [1] (lncap) was 3.3 nM.
Turning to `C=C1[C@@H]2CCC3[C@@](CC[C@@H]4[C@H](C(=O)O)C[C@@H](O[C@@H]5O[C@H](CO)[C@@H](OS(=O)(=O)O)[C@H](OS(=O)(=O)O)[C@H]5OC(=O)CC(C)C)C[C@@]34C)(C2)[C@@H]1O` (some centres undefined), the result in the assay with LNCaP [2] was inactive.
As to `COC[C@H]1OC(=O)c2coc3c2[C@@]1(C)C1=C(C3=O)[C@@H]2CCC(=O)[C@@]2(C)C[C@H]1OC(C)=O`, the result in the assay with LNCaP [2] was inactive.
